Data reported in ChEMBL document CHEMBL4414563, “Pyrimidine Nucleosides from Streptomyces sp. SSA28” (J Nat Prod, 2019).
pIC50: −log10 of the molar value. Where a name gives a salt, the structure may show the parent alone.

Test system: HCT-116
Test: Cytotoxicity against human HCT116 cells assessed as reduction in cell viability after 24 hrs by SRB assay
Assay type: functional, cell-based
Settings: HCT-116, 24 h
Outline: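 Human colon cancer HCT-116 cells, read out by sulforhodamine B (SRB) staining, with adriamycin as the positive control.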

`CC(C)/C=C/C(=O)Nc1ccn([C@H]2CC[C@H](O[C@H]3O[C@H](C)[C@@H](N(C)C)[C@H](O)[C@H]3O)[C@@H](C)O2)c(=O)n1` and `CCC(C)/C=C/C(=O)Nc1ccn([C@H]2CC[C@H](O[C@H]3O[C@H](C)[C@@H](N(C)C)[C@H](O)[C@H]3O)[C@@H](C)O2)c(=O)n1` (some centres not stated) are within 0.2 log units of each other in pIC50: 6.11 for the first, 6.05 for the second.

Compared with `CC(C)C(=O)Nc1ccc(C(=O)Nc2ccn([C@H]3CC[C@H](O[C@H]4O[C@H](C)[C@@H](N(C)C)[C@H](O)[C@H]4O)[C@@H](C)O3)c(=O)n2)cc1`, `CC(C)CC(=O)Nc1ccn([C@H]2CC[C@H](O[C@H]3O[C@H](C)[C@@H](N(C)C)[C@H](O)[C@H]3O)[C@@H](C)O2)c(=O)n1` is 0.49 log units higher in pIC50: 5.18 for the first, 5.67 for the second. The second is the more potent here.

`C[C@H]1O[C@@H](n2ccc(NC(=O)Cc3ccccc3)nc2=O)CC[C@@H]1O` and `CCC(=O)Nc1ccn([C@H]2CC[C@H](O)[C@@H](C)O2)c(=O)n1` cannot be ordered by pIC50: less than 4.70 for the first, less than 4.70 for the second.

`CC(C)=CC(=O)Nc1ccn([C@H]2C[C@@H](O)[C@H](O)[C@@H](C)O2)c(=O)n1` and `CC(C)=CCC(=O)Nc1ccn([C@H]2CC[C@H](O)[C@@H](C)O2)c(=O)n1` cannot be ordered by pIC50: less than 4.70 for the first, less than 4.70 for the second.

`CC(C)/C=C/C(=O)Nc1ccn([C@H]2CC[C@H](O)[C@@H](C)O2)c(=O)n1` and `CC(C)C(=O)Nc1ccn([C@H]2CC[C@H](O)[C@@H](C)O2)c(=O)n1` cannot be ordered by pIC50: less than 4.70 for the first, less than 4.70 for the second.

`C[C@H]1O[C@@H](n2ccc(NC(=O)CC(C)(C)O)nc2=O)CC[C@@H]1O` and `CC(=O)Nc1ccn([C@H]2CC[C@H](O)[C@@H](C)O2)c(=O)n1` cannot be ordered by pIC50: less than 4.70 for the first, less than 4.70 for the second.

`CC(=O)C(C)Nc1ccc(C(=O)Nc2ccn([C@H]3CC[C@H](O)[C@@H](C)O3)c(=O)n2)cc1` (some centres not stated) and `CC(C)CCC(=O)Nc1ccn([C@H]2CC[C@H](O)[C@@H](C)O2)c(=O)n1` cannot be ordered by pIC50: less than 4.70 for the first, less than 4.70 for the second.

First: CC(C)CCC(=O)Nc1ccn([C@H]2CC[C@H](O[C@H]3O[C@H](C)[C@@H](N(C)C)[C@H](O)[C@H]3O)[C@@H](C)O2)c(=O)n1
Second: C/C=C(\C)C(=O)Nc1ccn([C@H]2CC[C@H](O[C@H]3O[C@H](C)[C@@H](N(C)C)[C@H](O)[C@H]3O)[C@@H](C)O2)c(=O)n1
The pIC50 of the first is 1.22 log units higher: 6.41 for the first, 5.19 for the second. The first is the more potent here.

Compound `COc1cccc2c1C(=O)c1c(O)c3c(c(O)c1C2=O)C[C@@](O)(C(=O)CO)C[C@@H]3O[C@H]1C[C@H](N)[C@H](O)[C@H](C)O1` [DOXORUBICIN HYDROCHLORIDE] has a pIC50 of 7.22.
